Assay results: ChEMBL document CHEMBL4190346, “Structure-based design, synthesis, and biological evaluation of withaferin A-analogues as potent apoptotic inducers” (Eur J Med Chem, 2017)
The source made the active and inactive calls. The calls are words filed in the database; no cut-off is given here.

What was measured:
[1] = system: HeLa; assay: Induction of apoptosis in human HeLa cells assessed as reduction in cellular adhesion at 32 uM incubated for 4 hrs by light microscopy
[2] = system: Vero; assay: Cytotoxicity against African green monkey Vero cells assessed as reduction in cell viability using compound addition to cell culture cells in lag phase of growth and incubated for 48 hrs by MTT assay; assay type: cell-based, Chlorocebus sabaeus; conditions: Chlorocebus sabaeus, Vero, 48 h; read-out: IC50
[3] = system: Vero; assay: Cytotoxicity against African green monkey Vero cells assessed as reduction in cell viability using compound addition to cell culture cells in log phase of growth and incubated for 48 hrs by MTT assay; assay type: cell-based, Chlorocebus sabaeus; conditions: Chlorocebus sabaeus, Vero, 48 h; read-out: IC50
[4] = system: HeLa; assay: Induction of apoptosis in human HeLa cells assessed as increase in caspase-3 activity by measuring pNA release level at 32 uM incubated for 4 hrs using c-DEVD-pNA substrate by colorimetric assay; assay type: functional
Summary of the method: (§1)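 HeLa cells in DMEM with 10% FBS were exposed for 4 h (fixed 24 or 32 level for 8 h). Staurosporine for 4 h served as the positive control. Cells were lysed at 4 °C for 10 min and centrifuged, and supernatant protein was measured by Bradford. Caspase-3 activity was read colorimetrically as nmol pNA/min/mL, with treated/untreated OD ratios. Values are means ± SD of three independent experiments in triplicate.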

[5] = system: HeLa; assay: Induction of apoptosis in human HeLa cells assessed as increase in caspase-3 activity by measuring pNA release level at 8 uM incubated for 4 hrs using c-DEVD-pNA substrate by colorimetric assay; assay type: functional
Summary of the method: as §1

[6] = system: MCF7; assay: Cytotoxicity against human MCF7 cells assessed as reduction in cell viability using compound addition to cell culture cells in lag phase of growth and incubated for 48 hrs by MTT assay; assay type: functional, cell-based; conditions: Homo sapiens, MCF7, 48 h; read-out: IC50
[7] = system: HeLa; assay: Induction of apoptosis in human HeLa cells assessed as increase in caspase-3 activity by measuring pNA release level at 12 uM incubated for 4 hrs using c-DEVD-pNA substrate by colorimetric assay; assay type: functional
Summary of the method: as §1

[8] = system: MCF7; assay: Cytotoxicity against human MCF7 cells assessed as reduction in cell viability using compound addition to cell culture cells in log phase of growth and incubated for 48 hrs by MTT assay; assay type: functional, cell-based; conditions: Homo sapiens, MCF7, 48 h; read-out: IC50
[9] = system: HeLa; assay: Induction of apoptosis in human HeLa cells assessed as increase in caspase-3 activity by measuring pNA release level at 16 uM incubated for 4 hrs using c-DEVD-pNA substrate by colorimetric assay; assay type: functional
Summary of the method: as §1

[10] = system: HeLa; assay: Induction of apoptosis in human HeLa cells assessed as increase in caspase-3 activity by measuring pNA release level at 24 uM incubated for 4 hrs using c-DEVD-pNA substrate by colorimetric assay; assay type: functional
Summary of the method: as §1

[11] = system: HeLa; assay: Cytotoxicity against human HeLa cells assessed as reduction in cell viability using compound addition to cell culture cells in lag phase of growth and incubated for 48 hrs by MTT assay; assay type: functional, cell-based; conditions: Homo sapiens, HeLa, 48 h; read-out: IC50
[12] = system: A549; assay: Cytotoxicity against human A549 cells assessed as reduction in cell viability using compound addition to cell culture cells in lag phase of growth and incubated for 48 hrs by MTT assay; assay type: functional, cell-based; conditions: Homo sapiens, A549, 48 h; read-out: IC50
[13] = system: HeLa; assay: Cytotoxicity against human HeLa cells assessed as reduction in cell viability using compound addition to cell culture cells in log phase of growth and incubated for 48 hrs by MTT assay; assay type: functional, cell-based; conditions: Homo sapiens, HeLa, 48 h; read-out: IC50
[14] = system: MCF7; assay: Ratio of IC50 for cytotoxicity against human MCF7 cells using compound addition to cell culture cells in lag phase of growth and incubated for 48 hrs by MTT assay to IC50 for cytotoxicity against human MCF7 cells using compound addition to cell culture cells in log phase of growth and incubated for 48 hrs by MTT assay; assay type: functional
[15] = system: A549; assay: Cytotoxicity against human A549 cells assessed as reduction in cell viability using compound addition to cell culture cells in log phase of growth and incubated for 48 hrs by MTT assay; assay type: functional, cell-based; conditions: Homo sapiens, A549, 48 h; read-out: IC50
[16] = system: HeLa; assay: Induction of apoptosis in human HeLa cells assessed as reduction in cellular integrity at 32 uM incubated for 4 hrs by light microscopy
[17] = system: HeLa; assay: Induction of cell cycle arrest in human HeLa cells assessed increase in subG1 phase accumulation at 24 uM incubated for 12 hrs by 33342 propidium iodide based flow cytometry relative to untreated control; assay type: functional
[18] = system: HeLa; assay: Induction of apoptosis in human HeLa cells assessed increase in apoptotic nuclei formation at 8 uM incubated for 12 hrs by Hoechst 33342 staining based fluorescence microscopy; assay type: functional
[19] = system: HeLa; assay: Induction of apoptosis in human HeLa cells assessed as […] by measuring pNA release level at 32 uM incubated for 8 hrs using c-DEVD-pNA substrate by colorimetric assay; assay type: functional, cell-based
Summary of the method: as §1

[20] = system: HeLa; assay: Induction of apoptosis in human HeLa cells assessed increase in DNA fragmentation at 16 uM incubated for 12 hrs by ethidium bromide staining based agarose gel electrophoresis; assay type: functional, cell-based
Summary of the method: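 HeLa cells were incubated with the compounds at varying concentrations for 12 or 24 h. Controls were DMSO (solvent) and staurosporine 2 µM (positive). Adherent and floating cells were pooled, centrifuged at 500 g and washed twice in cold PBS. Genomic DNA was extracted with a kit, run on 1.8% agarose, stained with ethidium bromide and viewed under UV.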

[21] = system: HeLa; assay: Induction of apoptosis in human HeLa cells at 10 uM incubated for 4 hrs by annexin V and propidium iodide staining based flow cytometry; assay type: functional, cell-based
[22] = system: HeLa; assay: Induction of cell cycle arrest in human HeLa cells assessed increase in hypoploid phase accumulation at 24 uM incubated for 12 hrs by […] propidium iodide based flow cytometry relative to untreated control; assay type: functional
[23] = system: HeLa; assay: Induction of apoptosis in human HeLa cells assessed increase in phosphatidylserine externalization at 2 uM incubated for 4 hrs by annexin V and propidium iodide staining based flow cytometry; assay type: functional, cell-based
[24] = system: HeLa; assay: Induction of apoptosis in human HeLa cells assessed as increase in caspase-3 activity by measuring pNA release level at 24 uM incubated for 8 hrs using c-DEVD-pNA substrate by colorimetric assay; assay type: functional
Summary of the method: as §1

[25] = system: HeLa; assay: Induction of late apoptosis in human HeLa cells at 8 uM incubated for 1 hr by annexin V and propidium iodide staining based flow cytometry; assay type: functional, cell-based
[26] = system: HeLa; assay: Induction of cell cycle arrest in human HeLa cells assessed accumulation at G2/M phase at 16 uM incubated for 24 hrs by 33342 propidium iodide based flow cytometry relative to untreated control; assay type: functional; conditions: in the assay text read “accumulation at sub-G1 phase” for “accumulation at G2/M phase”
Summary of the method: (§2)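 HeLa cells (1–2 × 10^6 per well) were exposed for 12 h at 24 µM, or at 16 µM over a time course. Adherent and floating cells were pooled, washed in ice-cold PBS, and fixed/permeabilized overnight in ice-cold 70% ethanol. DNA was stained with propidium iodide and G1, G2/M and sub-G1 (hypoploid) fractions were read by flow cytometry. Results are from ≥3 independent experiments in triplicate.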

[27] = system: HeLa; assay: Induction of cell cycle arrest in human HeLa cells assessed increase in subG1 phase accumulation at 24 uM incubated for 12 hrs by 33342 propidium iodide based flow cytometry relative to Withaferin A; assay type: functional
Summary of the method: as §2

[28] = system: HeLa; assay: Induction of cell cycle arrest in human HeLa cells assessed reduction in G2/M phase accumulation at 16 uM by 33342 propidium iodide based flow cytometry relative to untreated control; assay type: functional; conditions: TDE = time-dependent effect
Summary of the method: as §2

[29] = Selectivity index, ratio of IC50 for African green monkey Vero cells to IC50 for human HeLa cells; assay type: toxicity; conditions: Vero cells and HeLa cells, read-out: Ratio IC50
[30] = system: HeLa; assay: Induction of cell cycle arrest in human HeLa cells assessed increase in subG1 phase accumulation at 16 uM by 33342 propidium iodide based flow cytometry relative to untreated control; assay type: functional; conditions: TDE = time-dependent effect
Summary of the method: as §2

[31] = system: HeLa; assay: Induction of early apoptosis in human HeLa cells at 4 uM incubated for 1 hr by annexin V and propidium iodide staining based flow cytometry; assay type: functional, cell-based
[32] = system: HeLa; assay: Induction of apoptosis in human HeLa cells at 12 uM incubated for 4 hrs by annexin V and propidium iodide staining based flow cytometry; assay type: functional, cell-based

Row | SMILES | IC50 [2] [nM] | IC50 [3] [nM] | Activity [4] [nmol/min/mL] | Activity [5] [nmol/min/mL] | IC50 [6] [nM] | Activity [7] [nmol/min/mL] | IC50 [8] [nM] | Activity [9] [nmol/min/mL] | Activity [10] [nmol/min/mL] | IC50 [11] [nM] | IC50 [12] [nM] | IC50 [13] [nM] | Ratio IC50 [14] | IC50 [15] [nM] | fold change (FC) [17] | Activity [18] [%] | Activity [19] | Activity [20] | other results
1 | CC1=C(COC(=O)c2ccccc2)C(=O)O[C@@H]([C@@H](C)[C@H]2CC[C@H]3[C@@H]4C[C@H]5O[C@]56C(=O)C=CC(=O)[C@]6(C)[C@H]4CC[C@]23C)C1 | 3100 | 700 | 0.61 | 0.65 | 5400 | 0.4 | 1100 | 0.67 | 1.05 | 2600 | 3200 | 1900 | >3 | 2300 |  |  |  |  | Activity [1]: Active; Activity [16]: Active
2 | CC1=C(COC(=O)C(C)(C)C)C(=O)O[C@@H]([C@@H](C)[C@H]2CC[C@H]3[C@@H]4C[C@H]5O[C@]56[C@@H](OC(=O)C(C)(C)C)C=CC(=O)[C@]6(C)[C@H]4CC[C@]23C)C1 | 400 | 500 | 0.63 | 0.26 | 600 | 0.25 | 1200 | 0.28 | 0.54 | 900 | 4100 | 2400 |  | 4600 | 4 - 6 | 15 | Active | Active | Activity [21]: Active
3 | CC1=C(CO)C(=O)O[C@@H]([C@@H](C)[C@H]2CC[C@H]3[C@@H]4C[C@H]5O[C@]56[C@@H](O)C=CC(=O)[C@]6(C)[C@H]4CC[C@]23C)C1 [WITHAFERIN A] |  | 6600 | 1.12 | 0.35 |  | 0.41 | 1300 | 0.47 | 0.55 |  |  | 6300 | 2.8 | 10100 | 4 - 6 |  |  |  | Activity [22]: 11.3%; Activity [23]: Active; Activity [24]: 0.6 to 1.9 nmol/min/mL
4 | CC1=C(COC(=O)c2ccccc2)C(=O)O[C@@H]([C@@H](C)[C@H]2CC[C@H]3[C@@H]4C[C@H]5O[C@]56[C@@H](O)C=CC(=O)[C@]6(C)[C@H]4CC[C@]23C)C1 | 200 | 500 | 0.85 | 0.32 | 300 | 0.52 | 700 | 0.67 | 1.16 | 800 | 1000 | 1600 |  | 1500 | 4 - 6 | 28 |  | Active | Activity [22]: 22.1%; Activity [25]: Active; Activity [26]: 37.8%; fold change (FC) [27]: 2; Activity [28]: Tde; Activity [24]: 1.7 to 2 nmol/min/mL; selectivity ratio [29]: 2.5; Activity [30]: Tde; Activity [31]: Active
5 | CC1=C(COC(=O)c2ccoc2)C(=O)O[C@@H]([C@@H](C)[C@H]2CC[C@H]3[C@@H]4C[C@H]5O[C@]56[C@@H](O)C=CC(=O)[C@]6(C)[C@H]4CC[C@]23C)C1 | 2800 | 700 | 1.63 | 0.44 | 3000 | 0.68 | 1000 | 0.62 | 1.01 | 2500 | 2300 | 1100 | >3 | 3300 |  |  | Active |  | 
6 | CCCC(=O)OCC1=C(C)C[C@H]([C@@H](C)[C@H]2CC[C@H]3[C@@H]4C[C@H]5O[C@]56C(=O)C=CC(=O)[C@]6(C)[C@H]4CC[C@]23C)OC1=O | 3800 | 2100 |  |  | 11500 |  | 2800 |  |  | 8300 | 6700 | 7900 | >3 | 4300 |  |  |  |  | 
7 | CC(=O)OCC1=C(C)C[C@H]([C@@H](C)[C@H]2CC[C@H]3[C@@H]4C[C@H]5O[C@]56[C@@H](OC(C)=O)C=CC(=O)[C@]6(C)[C@H]4CC[C@]23C)OC1=O |  |  | 0.68 | 0.33 |  | 0.42 |  | 0.5 | 1.06 |  |  |  |  |  |  |  |  | Active | 
8 | CC1=C(COC(=O)C(C)(C)C)C(=O)O[C@@H]([C@@H](C)[C@H]2CC[C@H]3[C@@H]4C[C@H]5O[C@]56[C@@H](O)C=CC(=O)[C@]6(C)[C@H]4CC[C@]23C)C1 | 400 | 500 | 0.93 | 0.26 | 300 | 0.61 | 400 | 0.78 | 1.04 | 800 | 1800 | 1700 |  | 2100 | 4 - 6 | 28 | Active | Active | Activity [32]: Active
